Results: ChEMBL document CHEMBL4425091, “Bafilomycins and Odoriferous Sesquiterpenoids from Streptomyces albolongus Isolated from Elephas maximus Feces” (J Nat Prod, 2016)
Converted amounts (≈) assume the structure as drawn. Structures can show the parent of a compound that is named as a salt. The source made the active and inactive calls.

Experiments:
Cryptococcus neoformans [1] = test: Antifungal activity against Cryptococcus neoformans ATCC 208821 after 72 hrs by MTT based microbroth dilution assay; assay type: functional; settings: ATCC 208821, 72 h
Summary of the method: (§1)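 MIC by broth microdilution in RPMI-1640 with NaHCO3 and MOPS, pH 7.0. DMSO stocks were 2-fold serially diluted to eight levels, then 10-fold in medium (1.1–0.0086 mg/mL). 10 µL was added to 100 µL yeast suspension: C. albicans and C. parapsilosis at 2 × 10^3 cfu/mL for 48 h; C. neoformans at 5 × 10^4 cfu/mL for 72 h; all at 28 °C. MTT added for 4 h, DMSO solubilization, A570.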

Candida parapsilosis [2] = test: Antifungal activity against Candida parapsilosis ATCC 22019 after 48 hrs by MTT based microbroth dilution assay; assay type: functional; settings: Lodderomyces parapsilosis, ATCC 22019, 48 h; summary of the method: as §1
Candida albicans [3] = test: Antifungal activity against Candida albicans ATCC MYA-2876 after 48 hrs by MTT based microbroth dilution assay; assay type: functional; settings: ATCC MYA-2876, 48 h; summary of the method: as §1
SMMC-7721 = test: Cytotoxicity against human SMMC7721 cells assessed as reduction in cell viability by MTT assay; assay type: functional, cell-based
Summary of the method: (§2)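 MTT viability assay in human cancer cell lines. IC50 was defined as a 50% reduction of absorbance relative to the control assay. Adriamycin served as the positive control.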

BGC-823 = test: Cytotoxicity against human BGC823 cells assessed as reduction in cell viability by MTT assay; assay type: functional, cell-based; summary of the method: as §2
NCI-H460 = test: Cytotoxicity against human NCI-H460 cells assessed as reduction in cell viability by MTT assay; assay type: functional, cell-based; summary of the method: as §2
Caco-2 = test: Cytotoxicity against human Caco2 cells assessed as reduction in cell viability by MTT assay; assay type: functional, cell-based; summary of the method: as §2
Bacillus spizizenii [4] = test: Antibacterial activity against Bacillus subtilis ATCC 6633 at 100 ug/ml after 24 hrs by MTT based microbroth dilution assay; assay type: functional, organism-based
Candida albicans [5] = test: Antifungal activity against Candida albicans ATCC MYA-2876 at 100 ug/ml after 48 hrs by MTT based microbroth dilution assay; assay type: functional, organism-based
Candida parapsilosis [6] = test: Antifungal activity against Candida parapsilosis ATCC 22019 at 100 ug/ml after 48 hrs by MTT based microbroth dilution assay; assay type: functional, organism-based
Staphylococcus aureus [7] = test: Antibacterial activity against Staphylococcus aureus ATCC 25923 at 100 ug/ml after 24 hrs by MTT based microbroth dilution assay; assay type: functional, organism-based
Escherichia coli = test: Antibacterial activity against Escherichia coli ATCC 25922 at 100 ug/ml after 24 hrs by MTT based microbroth dilution assay; assay type: functional, organism-based
Cryptococcus neoformans [8] = test: Antifungal activity against Cryptococcus neoformans ATCC 208821 at 100 ug/ml after 72 hrs by MTT based microbroth dilution assay; assay type: functional, organism-based
Bacillus spizizenii [9] = test: Antibacterial activity against Bacillus subtilis ATCC 6633 after 24 hrs by MTT based microbroth dilution assay; assay type: functional; settings: ATCC 6633, 24 h
Summary of the method: (§3)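 Two-fold broth microdilution MIC in LB medium (pH 7.0). Compounds dissolved in DMSO, serially diluted to eight levels (11.0−0.086 mg/mL), then each diluted 10-fold in medium (1.1−0.0086 mg/mL). 10 μL of this added to 100 μL of bacteria at 1 × 10^6 cfu/mL. Incubated 24 h at 28 °C. MTT added for 4 h, wells emptied, DMSO added, absorbance read at 570 nm.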

Staphylococcus aureus [10] = test: Antibacterial activity against Staphylococcus aureus ATCC 25923 after 24 hrs by MTT based microbroth dilution assay; assay type: functional; settings: ATCC 25923, 24 h; summary of the method: as §3

Structure (SMILES) | MIC (Cryptococcus neoformans [1]) | MIC (Candida parapsilosis [2]) | MIC (Candida albicans [3]) | IC50 (SMMC-7721) | IC50 (BGC-823) | IC50 (NCI-H460) | IC50 (Caco-2) | Activity (Bacillus spizizenii [4]) | Activity (Candida albicans [5]) | Activity (Candida parapsilosis [6]) | Activity (Staphylococcus aureus [7]) | Activity (Escherichia coli) | Activity (Cryptococcus neoformans [8]) | Activity (SMMC-7721) | Activity (BGC-823) | Activity (NCI-H460) | Activity (Caco-2) | MIC (Bacillus spizizenii [9]) | MIC (Staphylococcus aureus [10])
C[C@H]1CC[C@@H](O)[C@@]2(C)CCCC[C@]12O | > 100 µg/mL | 3.13 µg/mL (≈ 15.8 µM) | 12.5 µg/mL (≈ 63 µM) | 41.7 µM | 34.6 µM | > 100 µM | 85.5 µM | – | – | – | – | – | – | – | – | – | – | – | –
CC1(C)C[C@H]2[C@H]1CC[C@@]1(C)C[C@]2(O)CC[C@@H]1O | – | – | – | – | – | – | – | inactive | inactive | inactive | inactive | inactive | inactive | inactive | inactive | inactive | inactive | – | –
C[C@H]1[C@@H](O)CC[C@@]2(C)CCCC[C@]12O | – | – | – | > 100 µM | 49.3 µM | > 100 µM | > 100 µM | inactive | inactive | inactive | inactive | inactive | inactive | – | – | – | – | – | –
CC1=C[C@@H]2[C@@H](C(C)C)CC[C@H](C)[C@]2(O)CC1 | – | – | – | – | – | – | – | inactive | inactive | inactive | inactive | inactive | inactive | inactive | inactive | inactive | inactive | – | –
C[C@H]1CC[C@@H](O)[C@@]2(C)C[C@H](O)CC[C@]12O | > 100 µg/mL | 100 µg/mL (≈ 467 µM) | 100 µg/mL (≈ 467 µM) | > 100 µM | 47.2 µM | > 100 µM | 42.5 µM | – | – | – | – | – | – | – | – | – | – | – | –
CC1(C)C[C@H]2[C@H]1CC[C@]1(C)CCC[C@@]2(O)C1 | – | – | – | – | – | – | – | inactive | inactive | inactive | inactive | inactive | inactive | inactive | inactive | inactive | inactive | – | –
CO/C1=C\C(C)=C\[C@@H](C)[C@@H](O)[C@@H](C)C/C(C)=C/C=C/[C@H](OC)[C@@H]([C@@H](C)[C@@H](O)[C@H](C)[C@@]2(O)C[C@@H](OC)[C@H](C)[C@@H](C(C)C)O2)OC1=O [BAFILOMYCIN G] | – | – | – | 8.67 µM | 69.2 µM | > 100 µM | > 100 µM | inactive | inactive | inactive | inactive | inactive | inactive | – | – | – | – | – | –
CO/C1=C\C(C)=C\[C@@H](C)[C@@H](O)[C@@H](C)C/C(C)=C/C=C/[C@H](OC)[C@@H]([C@@H](C)[C@@H](O)[C@H](C)[C@@]2(O)CC[C@H](C)[C@@H](C(C)C)O2)OC1=O | 25 µg/mL (≈ 41.2 µM) | 3.13 µg/mL (≈ 5.16 µM) | 100 µg/mL (≈ 165 µM) | 10.1 µM | 11.8 µM | 44.1 µM | 46.2 µM | – | – | – | – | – | – | – | – | – | – | – | –
CO/C1=C\C(C)=C\[C@@H](C)[C@@H](O)[C@@H](C)C/C(C)=C/C=C/[C@H](OC)[C@@H]([C@@H](C)[C@@H](O)[C@H](C)[C@@]2(O)C[C@@H](O)[C@H](C)[C@@H](C(C)C)O2)OC1=O [BAFILOMYCIN A1] | – | – | – | 2.03 µM | 6.47 µM | 12.4 µM | 5.49 µM | inactive | inactive | inactive | inactive | inactive | inactive | – | – | – | – | – | –
C[C@@H]1[C@H](O)[C@@H](C)/C=C/C=C/C=C/C=C/C=C/C=C/C=C/[C@H](O[C@@H]2O[C@H](C)[C@@H](O)[C@H](N)[C@@H]2O)C[C@@H]2O[C@](O)(C[C@@H](O)C[C@@H](O)[C@H](O)CC[C@@H](O)C[C@@H](O)CC(=O)O[C@H]1C)C[C@H](O)[C@H]2C(=O)O [AMPHOTERICIN B] | 2 µg/mL (≈ 2.16 µM) | 2 µg/mL (≈ 2.16 µM) | 1 µg/mL (≈ 1.08 µM) | – | – | – | – | – | – | – | – | – | – | – | – | – | – | – | –
COc1cccc2c1C(=O)c1c(O)c3c(c(O)c1C2=O)C[C@@](O)(C(=O)CO)C[C@@H]3O[C@H]1C[C@H](N)[C@H](O)[C@H](C)O1 [DOXORUBICIN HYDROCHLORIDE] | – | – | – | 2.24 µM | – | 0.98 µM | 0.97 µM | – | – | – | – | – | – | – | – | – | – | – | –
CO/C1=C\C(C)=C\[C@@H](C)[C@@H](O)[C@@H](C)C/C(C)=C/C=C/[C@H](OC)[C@@H]([C@@H](C)[C@@H](O)[C@H](C)[C@@]2(OC)C[C@@H](OC(=O)/C=C/C(N)=O)[C@H](C)[C@@H](C(C)C)O2)OC1=O | – | – | – | 1.36 µM | 3.58 µM | 5.02 µM | 2.81 µM | inactive | inactive | inactive | inactive | inactive | inactive | – | – | – | – | – | –
CO/C1=C\C(C)=C\[C@@H](C)[C@@H](O)[C@@H](C)C/C(C)=C/C=C/[C@H](OC)[C@@H]([C@@H](C)[C@@H](O)[C@H](C)[C@@]2(O)C[C@@H](OC(=O)/C=C/C(=O)O)[C@H](C)[C@@H](C(C)C)O2)OC1=O | 1.56 µg/mL (≈ 2.16 µM) | 1.56 µg/mL (≈ 2.16 µM) | 1.56 µg/mL (≈ 2.16 µM) | 0.54 µM | 1.83 µM | 3.43 µM | 1.89 µM | – | – | – | – | – | – | – | – | – | – | 12.5 µg/mL (≈ 17.3 µM) | 12.5 µg/mL (≈ 17.3 µM)
CO/C1=C\C(C)=C\[C@@H](C)[C@@H](O)[C@@H](C)C/C(C)=C/C=C/[C@H](OC)[C@@H]([C@@H](C)[C@@H](O)[C@H](C)[C@@]2(OC)C[C@@H](O)[C@H](C)[C@@H](C(C)C)O2)OC1=O | – | – | – | 9.42 µM | 22.4 µM | 26.7 µM | 10.2 µM | inactive | inactive | inactive | inactive | inactive | inactive | – | – | – | – | – | –
CO/C1=C/C(C)=C/[C@@H](C)[C@@H](O)[C@@H](C)C/C(C)=C/C=C/[C@H](OC)C([C@@H](C)[C@@H](O)[C@H](C)C(=O)/C=C/[C@H](C)[C@H](O)C(C)C)OC1=O (some centres undefined) | – | – | – | 9.79 µM | 9.46 µM | 49.8 µM | 14.6 µM | inactive | inactive | inactive | inactive | inactive | inactive | – | – | – | – | – | –
CO/C1=C\C(C)=C\[C@@H](C)[C@@H](O)[C@@H](C)C/C(C)=C/C=C/[C@H](OC)[C@@H]([C@@H](C)[C@@H](O)[C@H](C)[C@@]2(O)C[C@@H](OC(=O)/C=C/C(N)=O)[C@H](C)[C@@H](C(C)C)O2)OC1=O | 25 µg/mL (≈ 34.7 µM) | 1.56 µg/mL (≈ 2.17 µM) | 100 µg/mL (≈ 139 µM) | 1.05 µM | 0.99 µM | 2.34 µM | 2.3 µM | – | – | – | – | – | – | – | – | – | – | – | –
O=C(O)c1cn(C2CC2)c2cc(N3CCNCC3)c(F)cc2c1=O [CIPROFLOXACIN] | – | – | – | – | – | – | – | – | – | – | – | – | – | – | – | – | – | 0.25 µg/mL (≈ 0.754 µM) | –
CO/C1=C\C(C)=C\[C@@H](C)[C@@H](O)[C@@H](C)C/C(C)=C/C=C/[C@H](OC)[C@@H]([C@@H](C)[C@@H](O)[C@H](C)[C@@]2(OC)CC[C@H](C)[C@@H](C(C)C)O2)OC1=O | – | – | – | 13.6 µM | 46.9 µM | > 100 µM | > 100 µM | inactive | inactive | inactive | inactive | inactive | inactive | – | – | – | – | – | –
C/C1=C\[C@@H](O)C[C@H](C)/C=C/[C@H](C(C)(C)O)CC1 | – | – | – | – | – | – | – | inactive | inactive | inactive | inactive | inactive | inactive | inactive | inactive | inactive | inactive | – | –
